Reference: ChEMBL document CHEMBL4513216, “Probing the Open Global Health Chemical Diversity Library for Multistage-Active Starting Points for Next-Generation Antimalarials” (ACS Infect Dis, 2020)

Assay: Toxicity liver stage against HepG2, at 10uM
Type: cell-based
Set-up: test concentration 10 uM, cell line HepG2-A16-CD81EGFP
Conditions: human, HepG2-A16-CD81EGFP cells; read-out: INHIBITION
In short: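 Uninfected HepG2-A16-CD81EGFP cells, 3 × 10^3 per well, 1536-well, plated on prespotted compound at 10 μM final, parasite-free screening media added to match infected plates; puromycin 10 μM positive, DMSO 0.5% negative; run in parallel with 48 h PbLuc assay at 37 °C, 5% CO2; viability by CellTiter-Glo luminescence, normalized to controls.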

| SMILES | cytotoxicity at 10 µM |
| --- | --- |
| Cc1nccc(-c2cccc(NCc3nc(C(C)C)no3)c2)n1 | 5.75% |
| CN(C)CCN(C)C[C@H]1CN2CC[C@H]1C[C@@H]2CNC(=O)Nc1ccsc1 | 9.53% |
| CN1C(=O)CO[C@H](c2ccc(NC(=O)c3cccnc3)cc2)[C@H]1CO | 6.15% |
| CCC(CNC(=O)C1CC1)(OC)c1ccccc1 (centres undefined) | -4.34% |
| Cc1csc(CN2CC[C@H]3C(=O)N(c4cccnc4)CCO[C@H]3C2)n1 | 6.31% |
| COCCNC(=O)c1nc2c(s1)CCCN2Cc1ccccc1 | 12.6% |
| O=C(c1nc2c(s1)CCCN2CC1CC1)N1CCOCC1 | 11.2% |
| O=C(c1ccno1)N1CCC2(CC(=O)N(c3ccc4c(c3)OCO4)C2)C1 (centres undefined) | 9.82% |
| Cn1cccc1C(=O)N1CCC2(CCCN2S(C)(=O)=O)CC1 | 5.13% |
| CCS(=O)(=O)N1CCCC2(COCCN(c3nncs3)C2)C1 (centres undefined) | 7.77% |
| CC(C)COCC1CN(Cc2cnn(C)c2)Cc2ncn(C)c21 (centres undefined) | 0.588% |
| Cn1cc(CN2C[C@@H]3COC[C@]3(C(=O)NCc3cccs3)C2)cn1 | 7.22% |
| Cn1cc(N2CC3(CCN(S(=O)(=O)C4CC4)C3)CC2=O)cn1 (centres undefined) | -9.82% |
| Nc1ncc(-c2ccc(F)cc2)c(C2CCCNC2)n1 (centres undefined) | 0.109% |
| O[C@@H]1C[C@H]2CN(Cc3ccccc3Cl)[C@H](Cc3ccccc3)CN2C1 | -2.51% |
| CCn1cc(CN2CCN(CC(O)c3ccc(C)cc3C)CC2)c(C)n1 (centres undefined) | -0.664% |
| Cc1nc2ccc(C(=O)N3C[C@@H](O)[C@H](N4CCCC4)C3)cc2[nH]1 | -8.66% |
| NCc1cnn(-c2ccccc2C(=O)NCc2ccccc2Cl)c1 | -3.52% |
| COCCC(=O)N1CCCC(c2nc(O)cc(-c3ccncc3)n2)C1 (centres undefined) | -24.9% |
| Cc1ncsc1-c1nnc(C2CCN(Cc3ccccc3)CC2)o1 | -6.39% |
| c1cnc(-c2cnc(N3CCSCC3)nc2C2CCCO2)cn1 (centres undefined) | 4.4% |
| Cc1cccc(-n2cnc(Cl)c2CO)c1 | -11.8% |

| SMILES | cytotoxicity at 10 µM |
| --- | --- |
| CC1(C)COCCN1C(=O)c1ccc(Cn2cncn2)cc1 | -5.85% |
| CS(=O)(=O)N1CCC(C(=O)Nc2nnc(C(F)(F)F)[nH]2)CC1 | 9.52% |
| CCOC(C)C(=O)Nc1cc(S(=O)(=O)NC2CC2)ccc1F (centres undefined) | -7.51% |
| CC(=O)N1CCC(Oc2ccc(C#N)cc2)CC1 | -83.4% |
| CC(C)(C)c1nnc(CSc2ccccn2)o1 | 5.23% |
| O=C(O)CCc1ccc(S(=O)(=O)Nc2cnn(CC(F)(F)F)c2)cc1 | -7.52% |
| CCN(C(=O)Cc1ccc(NCc2nccn2C)cc1)c1ccccc1 | -2.09% |
| CC(=O)NC1CCN(C(=O)Nc2cccc(SC(F)F)c2)CC1 | -0.598% |
| Cc1cccc(C(=O)N(CC(=O)O)CC(C)C)c1 | -14.3% |
| CCNC(=O)C1CCN(Cc2ccccc2OCC(F)(F)F)CC1 | -3.03% |
| COc1cc(CNC(=O)c2csc(Br)c2)ccn1 | -5.76% |
| Cn1cc(C2(C)CN(Cc3ccc(N4CCCC4)nc3)CCO2)cn1 (centres undefined) | 8.32% |
| Cn1c(NC(=O)CNC(=O)C2CCCC2)nc2cc(Cl)ccc21 | -4.53% |
| CN(CC(=O)N1CCCC1c1noc(C2CC2)n1)S(C)(=O)=O (centres undefined) | -8.2% |
| O=C(Cn1cccn1)NCC(c1cccs1)N1CCCC1 (centres undefined) | 11.9% |
| CS(=O)(=O)NCCC1CCCCN1C(=O)NCCc1ccccc1 (centres undefined) | -6% |
| CCOC(C)c1noc(CN2CCN(CC3CCCC3)CC2)n1 (centres undefined) | -13.2% |
| CC(NC(=O)c1sccc1C1CC1)c1ccc2c(c1)CC(=O)N2 (centres undefined) | 1.66% |
| O=C(CC1CCCO1)Nc1ccn(Cc2cccc3cccnc23)n1 (centres undefined) | 2.17% |
| CCC(C)(C)NC(=O)Nc1nnc(-c2ccccn2)s1 | 6.39% |
| N#CCCN(c1ccc(F)cc1)S(=O)(=O)CC1CCCCO1 (centres undefined) | 5.65% |
| CSc1nc(C2CC2)nc(C)c1C(=O)NCc1cc(C)on1 | -11.7% |

| SMILES | cytotoxicity at 10 µM |
| --- | --- |
| CCN(Cc1noc(C(C)(C)C)n1)Cc1ccc(C#N)cc1F | -4.45% |
| Cc1noc(C)c1CN(C)Cn1c(=O)n(C)c2ccccc21 | 5.25% |
| COc1ccc2c(c1)CCCN2C(=O)NCCc1cnn(C)c1 | -6.94% |
| CC(Cn1cccn1)NS(=O)(=O)Cc1ccccc1 (centres undefined) | 6.8% |
| Cc1cnn(CC2CCCN2Cc2cc(=O)n3ccccc3n2)c1 (centres undefined) | -1.61% |
| OC1CCN(Cc2cc3c(cc2Br)OCCO3)CC1 | 7.73% |
| Cc1nn(C)c2sc(C(=O)N3CCCC(n4ccnc4C)C3)cc12 (centres undefined) | -10% |
| O=C(c1cscn1)N1CCC2(CCN(Cc3nccs3)C2)CC1 | 1.8% |
| O=C1CCC2(CCOC2)CN1Cc1nc2ccc(Cl)cc2[nH]1 (centres undefined) | 1.9% |
| COc1cc(N2CCCC(c3ncc[nH]3)C2)ncn1 (centres undefined) | 3.47% |
| Cc1nn(C)cc1CN(C)c1nccc(-c2cn(C)nc2C)n1 | 20.2% |
| CN(C(=O)CC1=CCCCC1)C1CCCN(C2Cc3ccccc3C2)C1 (centres undefined) | -0.296% |
| CCOc1ccnc(N2CCN(Cc3ncccc3C)CC2)n1 | -7.32% |
| CCO[C@H]1CN(C)C[C@@H]1NC(=O)c1cc(C)nc2ccc(C)cc12 | 4.15% |
| CCCc1ccc(CN2CCN(C(=O)NCC)[C@H]3CS(=O)(=O)C[C@H]32)o1 | 2.71% |
| COc1ccc(F)cc1NC(=O)NCC1(CN2CCOCC2)CC1 | 3.18% |
| COCCC1(C(=O)O)CCCN(CCOCc2ccccc2)C1 (centres undefined) | -12.3% |
| Cc1nc(N2CCC(O)(c3ccccc3)CC2)c2c(C)nn(C)c2n1 | 1.22% |
| CC(C)C[C@@H](CO)n1cc(-c2cncnc2)nn1 | -0.268% |
| CC(C)[C@H]1CN(Cc2ccccn2)C[C@@H]1NC(=O)CCS(C)(=O)=O | -7.04% |
| CN(C)[C@H]1CN(C(=O)CCCc2ccc(F)cc2)C[C@@H]1C1CC1 | -3.01% |
| CSCCCN1CCn2nc(CNC(=O)N(C)C)cc2C1 | -2.66% |

| SMILES | cytotoxicity at 10 µM |
| --- | --- |
| O=C1CC2(CCCC2)CC(=O)N1Cc1nccs1 | 3.16% |
| Cc1ccccc1Oc1ncccc1CNC1CCC1 | -1.27% |
| O=C(c1ccc(O)c(Cl)c1)N1C[C@@H](CN2CCCCCC2)[C@@H](CO)C1 | 1.89% |
| CNc1ccnc(NCCC(=O)Nc2ccccc2C)n1 | -1.53% |
| CC(c1ccncn1)N(C)Cc1cc(O)c2cc(F)ccc2n1 (centres undefined) | -2% |
| N#CC1CCN(C(=O)CN2CC(c3ccccc3)CC2=O)CC1 (centres undefined) | -0.745% |
| Cc1cc2nc(C(C)C)cc(NCC(c3ccccn3)N(C)C)n2n1 (centres undefined) | -1.63% |
| CC(CN1CCOCC1)NCc1nncn1C1CCCCC1 (centres undefined) | 1.52% |
| CSCC(=O)N1CCCC(c2cc(C)[nH]n2)C1 (centres undefined) | -11.3% |
| Cc1cnn(C2CCCN(C(=O)c3ccccc3-n3cnnn3)C2)c1 (centres undefined) | -6.92% |
| COC(=O)c1cccn1C1CCN(C(=O)c2cn[nH]c2C)CC1 | -7.64% |
| CCOc1nnc(CN2CCC(N(C)Cc3noc(C)n3)C2)s1 (centres undefined) | -7.3% |
| Cc1cc(C)c(CNC(=O)NCC(O)c2cccc(F)c2)c(=O)[nH]1 (centres undefined) | -4.37% |
| CCOc1cc(C(=O)N2CCCC(n3cncn3)C2)ccc1C (centres undefined) | -4.35% |
| O=C(NCCOc1ccc2c(c1)CCC2)N1CCS(=O)(=O)CC1 | -1.71% |
| c1cnnc(N2CCCC2CNCc2nc(-c3ccsc3)no2)c1 (centres undefined) | -7.7% |
| COc1cccc(COCC(=O)N2CCCC(N3CCCC3)CC2)c1 (centres undefined) | -4.82% |
| Cc1nn(C)c(N2CCOCC2)c1CNC1CCN(C(C)(C)C)CC1 | -3.66% |
| Cn1c(NCC(O)c2ccc(F)cc2F)c(C#N)c(=O)n(C)c1=O (centres undefined) | -10.9% |
| CC1=NN(c2ccc(C(=O)N3CCCC(n4ccnc4)C3)cc2)CC1 (centres undefined) | -15.6% |
| COc1ncccc1CNc1cc(N2CCCC2CO)ncn1 (centres undefined) | -12.6% |
| CC(C)Oc1ncccc1CNC(=O)c1cc[nH]n1 | -9.12% |

| SMILES | cytotoxicity at 10 µM |
| --- | --- |
| CC(C)N1CCC2(CC1)C(=O)N(c1cccnc1)c1ccc(F)cc12 | 12.4% |
| Cc1cc(C[C@@H]2COC[C@H]2NCc2ccc(C(C)C)cc2)on1 | -30.4% |
| Cc1cc(C)nc(Nc2cccc(C3CCCN(C)C3)n2)n1 (centres undefined) | -4.45% |
| CC(C)N(C)Cc1cnc2n1CCN(Cc1ccco1)C2 | 2.22% |
| CC(C)NC(=O)N1CCC2(C1)CN(c1ccsc1)C(=O)CN2C (centres undefined) | 1.18% |
| COc1c(CNCc2nnc3n2CCCCC3)c(C(C)C)nn1C | 11.5% |
| Cn1cc(CN2CCCC23CCN(C(=O)c2cccs2)CC3)cn1 | 2.17% |
| Cc1ccc(CN2Cc3nnn(C)c3C(COCc3ccccc3)C2)o1 (centres undefined) | 5.44% |
| COc1cccc(CN(Cc2ncc[nH]2)Cc2ccco2)c1 | -8.01% |
| CN(C)c1nc(N2CCCC2)nc2c1CCN(C(=O)c1ccco1)CC2 | 14.4% |
| COc1ncccc1CN1Cc2nnn(C)c2C(COCC2CC2)C1 (centres undefined) | 12.4% |
| O=C(c1ccno1)N1CC[C@@H]2O[C@@H](COCCN3CCCC3)CC[C@@H]21 | 0.925% |
| CN1[C@H](Cn2cccn2)C[C@@H]2CN(Cc3cccs3)CC[C@@H]21 | 11.9% |
| O=C1C[C@H]2[C@H](CCN2Cc2ccccn2)N1CC1CC1 | 5.8% |
| CC1=N[C@@]2(CC[C@@H]3CN(Cc4ccccc4C)C[C@@H]32)C(=O)N1CC1CC1 | -2.6% |
| COc1ccc(CN2C[C@@H]3OCCN(CC4CCCO4)[C@@H]3C2)cc1 (some centres undefined) | -0.851% |
| Cc1cccc(C(=O)N2C[C@@H](OCc3cccnc3)[C@H]3OCCC[C@@H]32)n1 | -1.75% |
| OCCN1CCC2(CCc3cc(-c4ccoc4)ccc32)CC1 | -0.582% |
| CN(C)C(=O)NCc1ncn2c1CN(Cc1ccco1)CCC2 | 8.22% |
| CN(C)C(=O)N1C[C@H]2CC[C@@H](C1)N(Cc1nnc(C3CC3)o1)C2 | 0.266% |
| CSc1ccccc1CN1C[C@H]2CC[C@@H](C1)N(CC1CC1)C2=O | -4.81% |
